BindingDB's records for doi:10.1016/j.bmcl.2005.10.065 (Cytrx Laboratories, 2005)

Biological target: T1, NADP-dependent malic enzyme (Homo sapiens, UniProt P48163)
T1 sequence (P48163 whole entry): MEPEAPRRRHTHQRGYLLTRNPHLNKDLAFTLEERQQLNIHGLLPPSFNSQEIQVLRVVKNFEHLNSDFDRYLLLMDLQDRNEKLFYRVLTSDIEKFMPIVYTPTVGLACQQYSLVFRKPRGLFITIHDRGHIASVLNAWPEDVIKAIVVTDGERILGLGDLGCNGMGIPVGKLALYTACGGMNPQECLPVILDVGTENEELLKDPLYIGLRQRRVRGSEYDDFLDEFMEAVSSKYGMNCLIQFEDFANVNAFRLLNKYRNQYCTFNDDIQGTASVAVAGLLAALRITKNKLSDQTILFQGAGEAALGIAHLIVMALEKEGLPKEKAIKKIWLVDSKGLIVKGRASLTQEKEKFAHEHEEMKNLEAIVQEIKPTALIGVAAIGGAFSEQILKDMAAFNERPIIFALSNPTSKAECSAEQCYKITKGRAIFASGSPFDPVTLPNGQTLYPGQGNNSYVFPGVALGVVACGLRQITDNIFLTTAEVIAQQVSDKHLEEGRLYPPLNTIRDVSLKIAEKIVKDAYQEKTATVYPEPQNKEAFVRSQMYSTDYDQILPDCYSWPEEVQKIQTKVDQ
Assay: Inhibitory activity against cytosolic malic enzyme
Summary of the method: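 Coupled endpoint assay. Enzyme pre-incubated with compound 45 min at room temperature in 85 mM Tris pH 7.5 containing 2 mM malic acid and 5 mM MnCl2. Reaction started with 124 µM NADP, run 30 min at room temperature, stopped with 0.5 M EDTA. NADPH formed read via MTS/PMS reduction to formazan, absorbance at 492 nm.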

Structure (SMILES): COc1ccc(N2CCN(c3cc(O)n(-c4cccc(Cl)c4Cl)c3O)CC2)cc1 [1-(2,3-dichlorophenyl)-3-(4-(4-methoxyphenyl)piperazin-1-yl)pyrrolidine-2,5-dione]
- IC50: > 20 µM

Structure (SMILES): COc1ccc(N2CCN(c3cc(O)n(-c4ccccc4)c3O)CC2)cc1 [3-(4-(4-methoxyphenyl)piperazin-1-yl)-1-phenylpyrrolidine-2,5-dione]
- IC50: > 20 µM
